Tests used:
[1] = target: Metabotropic glutamate receptor 1 (Rattus norvegicus, UniProt P23385); experiment: Inhibitory concentration against rat metabotropic glutamate receptor 1
How it was run: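 Rat mGlu1a stably expressed in CHO-dhfr- cells grown in DMEM/GlutaMAX1 with 10% heat-inactivated dialyzed fetal calf serum, 0.4 mM L-proline and antibiotics. Inhibition of receptor activation was measured as intracellular Ca2+ rise on a fluorometric imaging plate reader. IC50 is the mean of two or three independent experiments.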

[2] = target: Metabotropic glutamate receptor 1 (Homo sapiens, UniProt Q13255); experiment: Inhibitory concentration against human metabotropic glutamate receptor
How it was run: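 Human mGlu1a receptor stably expressed in L929sA cells grown in GlutaMAX1 medium with 10% heat-inactivated dialyzed fetal calf serum, streptomycin and penicillin. Antagonism of receptor activation was read as intracellular Ca2+ response on a fluorometric imaging plate reader. IC50 is the mean of two or three independent experiments.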

[3] = Total plasma clearance in rat after the single intravenous administration at 2.5 mg/kg; format: ADME, organism-based; parameters: dose 2.5 mg/kg, route intravenous
How it was run: (§1)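 Rats received a single intravenous 2.5 mg/kg dose. Plasma kinetics were followed to derive elimination half-life and total plasma clearance.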

[4] = Half life in rat after the single intravenous administration at 2.5 mg/kg; format: ADME, organism-based; parameters: dose 2.5 mg/kg, route intravenous; details: in vivo; how it was run: as §1

Sequence of Metabotropic glutamate receptor 1 (Rattus norvegicus, UniProt P23385) (P23385 whole entry): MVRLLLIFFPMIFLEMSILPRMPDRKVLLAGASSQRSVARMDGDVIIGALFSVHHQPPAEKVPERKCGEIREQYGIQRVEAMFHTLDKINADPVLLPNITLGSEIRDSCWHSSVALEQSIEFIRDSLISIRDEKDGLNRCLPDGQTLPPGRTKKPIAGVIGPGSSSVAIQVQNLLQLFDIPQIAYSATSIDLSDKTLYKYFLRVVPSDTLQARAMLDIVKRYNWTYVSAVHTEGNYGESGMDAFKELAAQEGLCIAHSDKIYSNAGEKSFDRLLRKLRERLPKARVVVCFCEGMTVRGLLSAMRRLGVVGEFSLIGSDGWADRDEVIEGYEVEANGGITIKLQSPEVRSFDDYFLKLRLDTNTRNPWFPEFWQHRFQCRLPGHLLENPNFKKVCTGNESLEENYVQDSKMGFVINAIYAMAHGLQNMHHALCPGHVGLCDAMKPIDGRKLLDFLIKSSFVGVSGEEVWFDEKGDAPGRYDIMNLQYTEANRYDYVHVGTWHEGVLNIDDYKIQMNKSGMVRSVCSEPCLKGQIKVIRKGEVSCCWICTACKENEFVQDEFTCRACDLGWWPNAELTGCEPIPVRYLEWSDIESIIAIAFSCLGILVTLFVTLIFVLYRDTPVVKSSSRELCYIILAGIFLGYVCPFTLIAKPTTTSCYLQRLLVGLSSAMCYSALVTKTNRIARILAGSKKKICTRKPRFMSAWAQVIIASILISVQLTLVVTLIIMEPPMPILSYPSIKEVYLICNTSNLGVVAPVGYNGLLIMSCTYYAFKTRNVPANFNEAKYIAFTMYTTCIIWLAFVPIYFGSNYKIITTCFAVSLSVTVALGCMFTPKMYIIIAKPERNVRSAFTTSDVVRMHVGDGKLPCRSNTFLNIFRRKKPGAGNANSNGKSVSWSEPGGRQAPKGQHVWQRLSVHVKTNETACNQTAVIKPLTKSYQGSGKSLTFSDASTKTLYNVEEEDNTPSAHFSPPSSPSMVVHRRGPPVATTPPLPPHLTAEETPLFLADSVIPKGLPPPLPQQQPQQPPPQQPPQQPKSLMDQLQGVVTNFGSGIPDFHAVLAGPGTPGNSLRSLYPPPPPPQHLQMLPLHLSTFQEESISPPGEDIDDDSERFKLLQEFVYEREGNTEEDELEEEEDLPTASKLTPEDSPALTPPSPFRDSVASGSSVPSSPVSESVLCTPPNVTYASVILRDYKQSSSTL
Sequence of Metabotropic glutamate receptor 1 (Homo sapiens, UniProt Q13255) (Q13255 whole entry): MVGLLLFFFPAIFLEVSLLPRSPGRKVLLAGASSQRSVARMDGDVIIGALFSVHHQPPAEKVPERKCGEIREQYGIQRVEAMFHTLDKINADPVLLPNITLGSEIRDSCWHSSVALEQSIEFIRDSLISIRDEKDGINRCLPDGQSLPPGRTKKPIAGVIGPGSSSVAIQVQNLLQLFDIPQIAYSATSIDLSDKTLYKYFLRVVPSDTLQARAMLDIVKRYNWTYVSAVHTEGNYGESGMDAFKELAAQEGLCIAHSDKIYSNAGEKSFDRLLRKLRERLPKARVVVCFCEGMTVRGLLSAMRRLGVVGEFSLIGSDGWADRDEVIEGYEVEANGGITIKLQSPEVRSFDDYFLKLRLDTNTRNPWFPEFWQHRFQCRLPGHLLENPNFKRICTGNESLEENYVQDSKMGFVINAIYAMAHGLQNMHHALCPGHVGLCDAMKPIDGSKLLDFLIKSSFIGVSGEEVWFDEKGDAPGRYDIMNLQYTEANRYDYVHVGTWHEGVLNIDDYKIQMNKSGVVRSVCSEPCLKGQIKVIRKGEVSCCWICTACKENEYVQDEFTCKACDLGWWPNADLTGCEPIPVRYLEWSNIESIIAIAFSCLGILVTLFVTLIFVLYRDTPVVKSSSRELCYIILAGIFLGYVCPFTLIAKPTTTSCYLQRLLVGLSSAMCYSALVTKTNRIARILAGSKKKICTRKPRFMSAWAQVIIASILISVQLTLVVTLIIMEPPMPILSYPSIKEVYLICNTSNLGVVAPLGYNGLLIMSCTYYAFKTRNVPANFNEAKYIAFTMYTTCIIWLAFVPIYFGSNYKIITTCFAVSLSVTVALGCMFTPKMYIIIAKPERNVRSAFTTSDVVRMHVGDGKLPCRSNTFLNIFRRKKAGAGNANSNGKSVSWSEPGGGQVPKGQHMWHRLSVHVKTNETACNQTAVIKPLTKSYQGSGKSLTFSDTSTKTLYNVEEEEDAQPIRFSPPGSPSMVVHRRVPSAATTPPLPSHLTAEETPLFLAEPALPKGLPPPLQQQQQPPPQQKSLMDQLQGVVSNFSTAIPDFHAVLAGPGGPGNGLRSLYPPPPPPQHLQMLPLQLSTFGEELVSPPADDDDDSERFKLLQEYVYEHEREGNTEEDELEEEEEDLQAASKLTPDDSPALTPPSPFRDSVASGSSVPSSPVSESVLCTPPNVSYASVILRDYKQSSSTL

For `CCc1cc2cc(C(=O)C34CC5CC(CC(C5)C3)C4)ccc2nc1C`, the IC50 [1] was 126 nM.

For `CCc1cc2cc(C(=O)Cc3ccc(N(C)C)cc3)ccc2nc1C`, the IC50 [1] was 645 nM.

Molecule `O=C(Cc1ccccc1)c1ccc2nc3c(cc2c1)CCCO3` has an IC50 [2] of 14 nM and an IC50 [1] of 6 nM.

For `CCc1cc2cc(C(=O)Cc3ccccc3)ccc2nc1C`, the IC50 [2] was 51 nM and the IC50 [1] was 10 nM.

With `O=C(CCc1ccccc1)c1ccc2nc3c(cc2c1)CCCO3` the IC50 [2] was 160 nM and the IC50 [1] was 85 nM.

`CCc1cc2cc(C(=O)[C@H]3CC[C@@H](OC)CC3)ccc2nc1F` showed an IC50 [2] of 9 nM.

`CO[C@H]1CC[C@@H](C(=O)c2ccc3nc4c(cc3c2)CCCN4C)CC1` showed an IC50 [2] of 29 nM.

`CCc1cc2cc(C(=O)CCc3ccccc3)ccc2nc1C` showed an IC50 [2] greater than 10000 nM and an IC50 [1] of 230 nM.

In the case of `CCc1cc2cc(C(=O)Cc3cccc(OC)c3)ccc2nc1C`, the IC50 [1] is reported as 435 nM.

Work on `CO[C@H]1CC[C@@H](C(=O)c2ccc3nc4c(cc3c2)CCC4)CC1` yielded an IC50 [2] of 0.56 nM.

Molecule `O=C(Cc1ccccc1)c1ccc2cc3c(nc2c1)OCCC3` has an IC50 [1] of 8300 nM.

For `CCc1cc2cc(C(=O)Cc3ccc(OC)c(OC)c3)ccc2nc1C`, the IC50 [1] was greater than 10000 nM.

`CCc1cc2cc(C(=O)C3CCC(O)CC3)ccc2nc1C` (configuration not stated) gave an IC50 [2] of 80 nM.

With `CCCc1ccc2cc(C(=O)[C@H]3CC[C@@H](OC)CC3)ccc2n1` the IC50 [2] was 3 nM.

For `CO[C@H]1CC[C@@H](C(=O)c2ccc3nc4c(cc3c2)CCCO4)CC1` (stereo in doubt; form 1), the IC50 [2] was 0.55 nM, the IC50 [1] was 3 nM and the clearance [3] was 91.7 mL/min/kg. For the same molecule, the half-life [4] was 19.2 min.

Molecule `CO[C@H]1CC[C@@H](C(=O)c2ccc3nc4c(cc3c2)CCCCC4)CC1` has an IC50 [2] of 18 nM and an IC50 [1] of 80 nM.

Work on `CCc1cc2cc(C(=O)[C@H]3CC[C@@H](OC)CC3)ccc2n2nnnc12` yielded an IC50 [2] of 450 nM and an IC50 [1] of 45 nM.

In the case of `CCc1cc2cc(C(=O)C3CCC(OC)CC3)ccc2nc1-c1nccs1` (configuration not stated), the IC50 [1] is reported as greater than 10000 nM.

Work on `O=C(Cc1ccsc1)c1ccc2nc3c(cc2c1)CCCO3` yielded an IC50 [2] of 74 nM and an IC50 [1] of 7 nM.

With `CO[C@H]1CC[C@@H](C(=O)c2ccc3nc4c(cc3c2)CCS4)CC1` the IC50 [2] was 2 nM and the IC50 [1] was 2 nM.

With `CCc1cc2cc(C(=O)C3CCC(OC)CC3)ccc2nc1-c1cccs1` (configuration not stated) the IC50 [1] was 3310 nM.

`CCc1cc2cc(C(=O)C3CCC(OC)CC3)ccc2nc1CC` (stereo in doubt; cis) gave an IC50 [2] of 8 nM.

For `C[C@H]1CC[C@@H](C(=O)c2ccc3nc4c(cc3c2)CCCCC4)CC1`, the IC50 [2] was 16 nM and the IC50 [1] was 125 nM.

With `CO[C@H]1CC[C@@H](C(=O)c2ccc3nc4c(cc3c2)CCCO4)CC1` (stereo in doubt; form 2) the IC50 [2] was 106 nM and the IC50 [1] was 45 nM.

Reference: ChEMBL document CHEMBL1144351, “Synthesis, structure-activity relationship, and receptor pharmacology of a new series of quinoline derivatives acting as selective, noncompetitive mGlu1 antagonists” (J Med Chem, 2005)
